Experimental data published in ChEMBL document CHEMBL1212762, “In vivo activity of ceftobiprole in murine skin infections due to Staphylococcus aureus and Pseudomonas aeruginosa” (Antimicrob Agents Chemother, 2010).

Tests used:
Pseudomonas aeruginosa [1] = experiment: Antimicrobial activity against Pseudomonas aeruginosa OC 4354 infected in immunocompromized SKH1 mouse assessed as log change in bacterial colony forming unit at 25 mg/kg/day, sc; type: functional; conditions: route subcutaneous
Procedure, shortened: (§1)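 Female SKH1 hairless mice made neutropenic with ip cyclophosphamide (150 mg/kg 5 days and 100 mg/kg 1 day before infection). 0.2 ml s.c. Cytodex bead (0.1% vol/vol) inoculum in BHI: OC 4351 left flank, OC 4354 right flank. Drug s.c. at 1, 3, 25, 27 h postinfection. Killed at 48 h; skin homogenised in saline, plated on TSA 18 h 37°C; Δlog CFU/g versus inoculum. 5 mice/dose, run twice.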

[2] = Tmax in immunocompromized SKH1 mouse plasma at 50 mg/kg, sc; type: ADME, organism-based; design: dose 50 mg/kg, route subcutaneous
Procedure, shortened: (§2)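 Female SKH1 hairless mice, immunocompetent or cyclophosphamide-neutropenic, infected s.c. with MRSA OC 8525 or P. aeruginosa OC 4354 on the Cytodex beads (left flank), sterile beads on the right. Single dose 24 h later: s.c. at the nape, or linezolid 50 mg/kg oral. Plasma and skin (DMSO homogenate) sampled over time, HPLC with diode array.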

Staphylococcus aureus [3] = experiment: Antimicrobial activity against methicillin-susceptible Staphylococcus aureus Smith OC 4172 infected immunocompetent SKH1 mouse assessed as lesion volume at 100 mg/kg/day, sc measured after 48 hrs postinfection (reference value: 1181 mm3); conditions: route subcutaneous
[4] = Half life in immunocompetent SKH1 mouse plasma at 12.5 mg/kg, sc; type: ADME, organism-based; design: dose 12.5 mg/kg, route subcutaneous; procedure, shortened: as §2
Staphylococcus aureus [5] = experiment: Antimicrobial activity against methicillin-resistant Staphylococcus aureus OC 8525 infected immunocompetent SKH1 mouse assessed as lesion volume at 100 mg/kg/day, sc measured after 48 hrs postinfection (reference value: 1535 mm3); conditions: route subcutaneous
Staphylococcus aureus [6] = experiment: Antimicrobial activity against methicillin-resistant Staphylococcus aureus OC 8525 infected immunocompetent SKH1 mouse assessed as lesion volume at 6.2 mg/kg/day, sc measured after 48 hrs postinfection (reference value: 1535 mm3); conditions: route subcutaneous
Pseudomonas aeruginosa [7] = experiment: Antimicrobial activity against Pseudomonas aeruginosa OC 4354 infected in immunocompromized SKH1 mouse assessed as lesion volume at 100 mg/kg/day, sc measured after 48 hrs postinfection (reference value: 2195 mm3); type: functional; conditions: route subcutaneous
[8] = Half life in Pseudomonas aeruginosa infected immunocompromized SKH1 mouse skin at 50 mg/kg, sc
Pseudomonas aeruginosa [9] = experiment: Antimicrobial activity against Pseudomonas aeruginosa OC 4351 infected in immunocompromized SKH1 mouse assessed as lesion volume at 25 mg/kg/day, sc measured after 48 hrs postinfection (reference value: 2234 mm3); type: functional; conditions: route subcutaneous
Staphylococcus aureus [10] = experiment: Antimicrobial activity against methicillin-resistant Staphylococcus aureus OC 8525 assessed as inhibition of growth by broth microdilution method; type: functional
Pseudomonas aeruginosa [11] = experiment: Antimicrobial activity against Pseudomonas aeruginosa OC 4354 infected in immunocompromized SKH1 mouse assessed as lesion volume at 1.6 mg/kg/day, sc measured after 48 hrs postinfection (reference value: 2195 mm3); type: functional; conditions: route subcutaneous
[12] = Half life in immunocompromized SKH1 mouse plasma at 50 mg/kg, sc; type: ADME, organism-based; design: dose 50 mg/kg, route subcutaneous
Pseudomonas aeruginosa [13] = experiment: Antimicrobial activity against Pseudomonas aeruginosa OC 4354 assessed as inhibition of growth by broth microdilution method; type: functional
[14] = Half life in immunocompromized SKH1 mouse skin at 50 mg/kg, sc; type: ADME, organism-based, Zone of skin; design: dose 50 mg/kg, route subcutaneous; procedure, shortened: as §2
Plasma [15] = experiment: fAUC (0-infinity) in immunocompetent SKH1 mouse plasma at 12.5 mg/kg, sc; type: ADME, organism-based; design: dose 12.5 mg/kg, route subcutaneous; conditions: in vivo; procedure, shortened: as §2
Staphylococcus aureus [16] = experiment: Antimicrobial activity against methicillin-susceptible Staphylococcus aureus Smith OC 4172 infected in SKH1 mouse assessed as log change in bacterial colony forming unit per gram of skin tissue at 1.6 mg/kg/day, sc (reference value: 1.6 deltalog CFU); type: functional; conditions: route subcutaneous
Pseudomonas aeruginosa [17] = experiment: Antimicrobial activity against Pseudomonas aeruginosa OC 4354 infected in immunocompromized SKH1 mouse assessed as log change in bacterial colony forming unit at 6.2 mg/kg/day, sc; type: functional; conditions: route subcutaneous; procedure, shortened: as §1
Pseudomonas aeruginosa [18] = experiment: Antimicrobial activity against Pseudomonas aeruginosa OC 4351 infected in immunocompromized SKH1 mouse assessed as lesion volume at 100 mg/kg/day, sc measured after 48 hrs postinfection (reference value: 2234 mm3); type: functional; conditions: route subcutaneous
[19] = Tmax in immunocompetent SKH1 mouse plasma at 50 mg/kg, sc; type: ADME, organism-based; design: dose 50 mg/kg, route subcutaneous; procedure, shortened: as §2
Staphylococcus aureus [20] = experiment: Antimicrobial activity against methicillin-susceptible Staphylococcus aureus Smith OC 4172 infected immunocompetent SKH1 mouse assessed as lesion volume at 25 mg/kg/day, sc measured after 48 hrs postinfection (reference value: 1181 mm3); conditions: route subcutaneous
Zone of skin [21] = experiment: fCmax in Staphylococcus aureus infected immunocompetent SKH1 mouse skin at 50 mg/kg, sc; type: ADME, organism-based; design: dose 50 mg/kg, route subcutaneous; conditions: in vivo; procedure, shortened: as §2
Zone of skin [22] = experiment: fAUC (0-infinity) in immunocompromized SKH1 mouse skin at 50 mg/kg, sc; type: ADME, organism-based; design: dose 50 mg/kg, route subcutaneous; conditions: in vivo; procedure, shortened: as §2
Staphylococcus aureus [23] = experiment: Antimicrobial activity against methicillin-resistant Staphylococcus aureus OC 8525 infected immunocompetent SKH1 mouse assessed as lesion volume at 1.6 mg/kg/day, sc measured after 48 hrs postinfection (reference value: 1535 mm3); conditions: route subcutaneous
Plasma [24] = experiment: fCmax in immunocompetent SKH1 mouse plasma at 12.5 mg/kg, sc; type: ADME, organism-based; design: dose 12.5 mg/kg, route subcutaneous; conditions: in vivo; procedure, shortened: as §2
[25] = Tmax in Staphylococcus aureus infected […] SKH1 mouse skin at 50 mg/kg, sc; type: ADME, organism-based, Zone of skin; design: dose 50 mg/kg, route subcutaneous
Staphylococcus aureus [26] = experiment: Antimicrobial activity against methicillin-susceptible Staphylococcus aureus OC 4172 assessed as inhibition of growth by broth microdilution method; type: functional
Staphylococcus aureus [27] = experiment: Antimicrobial activity against methicillin-susceptible Staphylococcus aureus Smith OC 4172 infected immunocompetent SKH1 mouse assessed as lesion volume at 1.6 mg/kg/day, sc measured after 48 hrs postinfection (reference value: 1181 mm3); conditions: route subcutaneous
Pseudomonas aeruginosa [28] = experiment: Antimicrobial activity against Pseudomonas aeruginosa OC 4351 infected in immunocompromized SKH1 mouse assessed as log change in bacterial colony forming unit at 100 mg/kg/day, sc; type: functional; conditions: route subcutaneous; procedure, shortened: as §1
Staphylococcus aureus [29] = experiment: Antimicrobial activity against methicillin-susceptible Staphylococcus aureus Smith OC 4172 infected immunocompetent SKH1 mouse assessed as lesion volume at 6.2 mg/kg/day, sc measured after 48 hrs postinfection (reference value: 1181 mm3); conditions: route subcutaneous
[30] = fT>MIC in Pseudomonas aeruginosa OC 4351 infected sc dosed SKH1 mouse at 50 mg/kg, sc administered twice at 1 and 3 hrs after infection; type: functional; conditions: route subcutaneous
Staphylococcus aureus [31] = experiment: Antimicrobial activity against methicillin-resistant Staphylococcus aureus OC 8525 infected immunocompetent SKH1 mouse assessed as lesion volume at 25 mg/kg/day, sc measured after 48 hrs postinfection (reference value: 1535 mm3); conditions: route subcutaneous
[32] = fT>MIC in Pseudomonas aeruginosa OC 4354 infected sc dosed SKH1 mouse at 50 mg/kg, sc administered twice at 1 and 3 hrs after infection; type: functional; conditions: route subcutaneous

## Nc1nc(/C(=N/O)C(=O)N[C@@H]2C(=O)N3C(C(=O)O)=C(/C=C4\CCN([C@@H]5CCNC5)C4=O)CS[C@H]23)ns1 [CEFTOBIPROLE]
Pseudomonas aeruginosa [1]
  deltalog10CFU: -1.3
[2]
  Tmax: 7.5 min
Staphylococcus aureus [3]
  Activity: 555 mm3
[4]
  half-life: 17 min
Staphylococcus aureus [5]
  Activity: 484 mm3
Staphylococcus aureus [6]
  Activity: 896 mm3
Pseudomonas aeruginosa [7]
  Activity: 373 mm3
[8]
  half-life: 76 min
Pseudomonas aeruginosa [9]
  Activity: 552 mm3
Staphylococcus aureus [10]
  MIC: 1 mg/L
Pseudomonas aeruginosa [11]
  Activity: 1833 mm3
[12]
  half-life: 13 min
Pseudomonas aeruginosa [13]
  MIC: 4 mg/L
[14]
  half-life: 30 min
Plasma [15]
  fAUC: 481 µg·min/mL
Staphylococcus aureus [16]
  deltalog10CFU: -1
Pseudomonas aeruginosa [17]
  deltalog10CFU: -0.4
Pseudomonas aeruginosa [18]
  Activity: 389 mm3
[19]
  Tmax: 7.5 min
Staphylococcus aureus [20]
  Activity: 640 mm3
Zone of skin [21]
  fCmax: 13 µg/g
Zone of skin [22]
  fAUC: 690 µg·min/mL
Staphylococcus aureus [23]
  Activity: 1058 mm3
Plasma [24]
  fCmax: 17 µg/mL
[25]
  Tmax: 15 min
Staphylococcus aureus [26]
  MIC: 0.25 mg/L
Staphylococcus aureus [27]
  Activity: 937 mm3
Pseudomonas aeruginosa [28]
  deltalog10CFU: -1.1
Staphylococcus aureus [29]
  Activity: 885 mm3
[30]
  fT>MIC: 2.2 h
Staphylococcus aureus [31]
  Activity: 642 mm3
[32]
  fT>MIC: 2.2 h
